KLK5 inh: blocks human kallikrein 5 protease activity. recombinant hK5, fluorogenic AMC substrate cleavage. Q9Y337. hit rate 0.59% among 210,000. inhibition, % at 5 µM;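 active = inhibition of 40% or more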;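 also: 0% = enzyme controls without compound and 100% = no-enzyme blanks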
FXIa inh: blocks human coagulation factor XIa protease activity; P03951; hit rate 0.14% among 220,000; inhibition, % at 5 µM; purified FXIa, Boc-Glu-Ala-Arg-AMC fluorogenic substrate;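 active = inhibition of at least 40%; inactive = inhibition below 40%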;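 also: fluorescence of freed AMC excited at 355 nm; 0% = enzyme without compound and 100% = no enzyme blank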
Thrombin inh: blocks human thrombin protease activity | P00734 | alpha-thrombin, Boc-VPR-AMC fluorogenic substrate cleavage | inhibition, % at 5 µM | hit rate 0.26% among 220,000;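 active = inhibition at or above 40%; inactive = inhibition below 40%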;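 also: 0% = enzyme with no compound and 100% = wells without enzyme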
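System: Human alpha-thrombin protein | Medium: pH 7.5 Tris (50 mM) with NaCl 150 mM, Tween 20 0.05% | Times: Enzyme reaction carried out at room temperature | Detection: AMC fluorescence, 355/460 nm | Evaluation: Percent inhibition scaled between no-compound controls and no-enzyme blanks | Benchmarks: Enzyme without compound as high, wells lacking enzyme as low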
FXIIa inh: factor XIIa (human) inhibition | P00748 | purified FXIIa, Boc-QGR-AMC fluorogenic substrate, 2 h | inhibition, % at 5 µM | hit rate 0.3% among 220,000 | AID 800; in the data active = inhibition above about 40%;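 also: 0% = enzyme with no compound and 100% = blank without enzyme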
Target sequence (P00748 20-372 limits assumed): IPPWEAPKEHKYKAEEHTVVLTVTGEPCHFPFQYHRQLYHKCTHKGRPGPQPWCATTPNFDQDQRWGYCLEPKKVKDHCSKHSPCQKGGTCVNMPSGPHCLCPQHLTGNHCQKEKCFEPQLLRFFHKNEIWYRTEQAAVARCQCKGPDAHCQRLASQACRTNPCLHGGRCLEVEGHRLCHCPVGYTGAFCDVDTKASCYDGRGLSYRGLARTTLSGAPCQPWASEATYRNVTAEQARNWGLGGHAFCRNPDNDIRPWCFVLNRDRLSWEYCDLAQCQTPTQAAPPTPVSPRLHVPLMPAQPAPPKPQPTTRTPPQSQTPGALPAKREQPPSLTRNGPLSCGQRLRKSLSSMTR
Target sequence (P00748 373-615 limits assumed): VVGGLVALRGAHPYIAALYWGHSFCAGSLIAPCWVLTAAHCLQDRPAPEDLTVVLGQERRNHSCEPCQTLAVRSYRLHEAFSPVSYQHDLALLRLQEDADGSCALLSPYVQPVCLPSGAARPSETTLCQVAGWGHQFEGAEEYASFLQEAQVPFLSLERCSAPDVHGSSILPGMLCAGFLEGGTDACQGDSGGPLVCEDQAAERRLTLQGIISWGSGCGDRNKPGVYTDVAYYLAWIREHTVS
m-calpain inh: inhibitors of pig calpain II; purified calpain II, fluorogenic peptide substrate, 30 min; inhibition, % at 16 µM; hit rate 0.37% among 220,000; AID 1236;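 active = inhibition above about 50%, limit read from the data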
Numbers without * were called inactive. Rows were chosen to be rich in hits. Some 1.4% of all compounds tested hit in one or more screens of this group.

`Cc1ccc(N(C(=O)C2CCCC2)C2C=CS(=O)(=O)C2)cc1` (configuration not stated) gave KLK5 inh 114*, FXIa inh -7, Thrombin inh 2, FXIIa inh -3 and m-calpain inh -21.
Screening CCN=C1SCC(=O)N1c1ccc(OC)cc1 returned KLK5 inh 44*, FXIa inh 7, Thrombin inh 14, FXIIa inh 11 and m-calpain inh 9.
CSc1nc(-c2ccccc2)nn1C(=O)c1ccc(Cl)cc1 was read as KLK5 inh 68*, FXIa inh 20, Thrombin inh 84*, FXIIa inh 17 and m-calpain inh -40.
For Cc1ccc2nc(SCC(=O)Nc3cccc(S(N)(=O)=O)c3)[nH]c2c1 the results were KLK5 inh 93*, FXIa inh 2, Thrombin inh 1, FXIIa inh 9 and m-calpain inh 0.
`N#C/C(=C\c1ccncc1)c1nc2ccccc2[nH]1` gave KLK5 inh -5, FXIa inh -1, Thrombin inh -7, FXIIa inh 1 and m-calpain inh 25.
Screening O=C(O)CCCC(=O)N1CCN(C(c2ccccc2)c2ccccc2)CC1 returned KLK5 inh 52*, FXIa inh 7, Thrombin inh 16, FXIIa inh 6 and m-calpain inh 15.
`Oc1ccc(Cl)cc1/C=C/c1ccc2cccc(O)c2n1` gave KLK5 inh 34, FXIa inh 33, Thrombin inh 49*, FXIIa inh 39 and m-calpain inh 16.
For Cn1c(N)c(C(=O)COC(=O)CCC2CCCC2)c(=O)n(C)c1=O the results were KLK5 inh 9, FXIa inh -1, Thrombin inh 4, FXIIa inh 7 and m-calpain inh 80*.
CCN(CC)S(=O)(=O)c1ccc(OC)c(NS(=O)(=O)c2ccc(F)cc2)c1 was read as KLK5 inh 42*, FXIa inh 16, Thrombin inh 23, FXIIa inh 28 and m-calpain inh 9.
Screening OC(Cn1cncn1)(c1ccccc1)c1ccccc1 returned KLK5 inh 2, FXIa inh -2, Thrombin inh -2, FXIIa inh 2 and m-calpain inh 27.
`CN(Cc1ccccc1)c1nc2c(c(=O)[nH]c(=O)n2C)n1CCCSc1ncccn1` gave KLK5 inh -17, FXIa inh 42*, Thrombin inh 5, FXIIa inh 52* and m-calpain inh 24.
CCC(C)N1C(=O)CCC1C(=O)O (configuration not stated) was read as KLK5 inh -12, FXIa inh 6, Thrombin inh -1, FXIIa inh 11 and m-calpain inh -5.
`C=CCNC(=S)N/N=C/c1ccc(C(C)(C)C)cc1` gave KLK5 inh 5, FXIa inh 10, Thrombin inh 0, FXIIa inh 15 and m-calpain inh 64*.
For CC(C)N=Cc1c(O)[nH]c2ccccc12 the results were KLK5 inh -15, FXIa inh 14, Thrombin inh 4, FXIIa inh 46* and m-calpain inh 18.
`Cc1ccc(CNC(=O)c2oc3ccc(S(=O)(=O)N4CCOCC4)cc3c2C)cc1` gave KLK5 inh 4, FXIa inh 0, Thrombin inh 3, FXIIa inh 11 and m-calpain inh 57*.
CN1CCN(C(=O)c2cc3c(C(F)(F)F)nn(C)c3s2)CC1 was read as KLK5 inh 48*, FXIa inh -5, Thrombin inh 4, FXIIa inh 2 and m-calpain inh 6.
For Cc1cc(Cl)c(S(=O)(=O)N2CCN(c3ccccc3)CC2)cc1OCC(N)=O the results were KLK5 inh -10, FXIa inh 1, Thrombin inh -4, FXIIa inh 3 and m-calpain inh -23.
Screening COc1ccc(CCNC(=O)C(=O)NCC2CCCO2)cc1OC (configuration not stated) returned KLK5 inh 51*, FXIa inh 3, Thrombin inh 29, FXIIa inh 15 and m-calpain inh 26.
`C/C(=N\NC(=O)c1ccccc1C)c1cccc([N+](=O)[O-])c1` gave KLK5 inh -19, FXIa inh -11, Thrombin inh 3, FXIIa inh 6 and m-calpain inh -8.
